Results as given in ChEMBL document CHEMBL5252676, “Dimeric polyphenols to pave the way for new antimalarial drugs” (RSC Med Chem, 2023).
Values after ≈ are worked out from the molar mass of the structure shown. Active and inactive are the calls of the source. No cut-off for these calls is given here.

Assays:
Plasmodium falciparum [1] = test: Antiplasmodial activity against chloroquine-sensitive Plasmodium falciparum 3D7 assessed as intraerythrocytic growth inhibition; format: functional, organism-based
Summary of the method: (§1)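 Asexual intraerythrocytic P. falciparum cultured at 37 °C in RPMI with glucose, hypoxanthine, gentamycin and 10% pooled human A+/O+ serum. DMSO stocks of 5–10 mg mL⁻¹ diluted in RPMI, final DMSO at most 1%. Eight two-fold dilutions tested in three consecutive assays. Growth read as Plasmodium lactate dehydrogenase activity at 650 nm against parasitized RBC (100%) and free RBC (0%). IC50 in triplicate; artemisinin and quinine as controls.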

[2] = Hemolytic activity in RBC (unknown origin) assessed as hemolysis at 100 ug/ml incubated for 1 hrs by absorbance based microplate reader analysis relative to control; format: toxicity, cell-based, Erythrocyte; conditions: red blood cells, at 100 µg/mL, read-out: Activity
Summary of the method: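 Human A⁺/O⁺ RBC, 10% v/v in PBS, exposed to compound at 100 μg mL⁻¹ final (DMSO < 1%), in duplicate, stirred 1 h at RT. Centrifuged, supernatant OD₅₅₀ read. % lysis = (sample − PBS)/(1% Triton X-100 − PBS) × 100.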

Plasmodium falciparum [3] = test: Antiplasmodial activity against chloroquine-resistant Plasmodium falciparum FcB1 assessed as intraerythrocytic growth inhibition; format: functional, organism-based; summary of the method: as §1
[4] = Selectivity index, ratio of IC50 for cytotoxicity against HUVEC cells to IC50 for antiplasmodial activity against chloroquine-sensitive Plasmodium falciparum 3D7; format: toxicity, cell-based; conditions: human, read-out: Ratio IC50
[5] = Cytotoxicity against HUVEC cells assessed as inhibition of cell growth incubated for 48 hrs by fluorescence based assay; format: toxicity; conditions: human
Summary of the method: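 HUVEC in EGM-2, at most 10 passages, seeded at 2.5 × 10⁴ cells/well and grown 24 h at 37 °C. Six 2-fold concentrations in triplicate (DMSO max 0.5%) for 48 h. PrestoBlue for 2–3 h, fluorescence 560–590 nm, growth compared with untreated cells. n = 3 separate tests.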

Plasmodium falciparum [6] = test: Antiplasmodial activity against multidrug-resistant Plasmodium falciparum W2 assessed as intraerythrocytic growth inhibition; format: functional, organism-based; summary of the method: as §1
[7] = Aqueous solubility of compound assessed as Cmax incubated for 3 days by UV spectrophotometer based shake-flask method; format: physicochemical; conditions: water (aqueous); time 3 day; read-out: Cmax
Summary of the method: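 Shake-flask: excess solid stirred overnight in MilliQ water at RT (~25 °C), filtered 0.45 μm, diluted, absorbance read at the λmax from a UV scan. Quantified against a 3-point calibration curve (R² > 0.95). Fresh saturated solutions were made on 3 consecutive days.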

[8] = Toxicity in zebrafish embryos assessed as reduction in egg hatching at 10 to 100 ug/ml measured 5 days post fertilization; design: species or system Danio rerio; conditions: in vivo, 120 h, dose 10-100 µg/ml, time 5 day
[9] = Toxicity in zebrafish embryos assessed as reduction in brain size at 10 to 100 ug/ml measured for 3 days; format: tissue-based, Danio rerio; conditions: in vivo, 72 h, dose 10-100 µg/ml, time 3 day
[10] = Toxicity in zebrafish embryo assessed as developmental defects at 10 to 100 ug/ml measured 24 hrs post fertilization; design: species or system Danio rerio; conditions: in vivo, dose 10-100 µg/ml
[11] = Toxicity in zebrafish embryos assessed as modified heart rate at 10 to 100 ug/ml measured for 3 days; design: species or system Danio rerio; conditions: in vivo, 72 h, dose 10-100 µg/ml, time 3 day
[12] = Toxicity in zebrafish embryos assessed as brain misshape at 10 to 100 ug/ml measured for 3 days; format: tissue-based, Danio rerio; conditions: in vivo, 72 h, dose 10-100 µg/ml, time 3 day
[13] = Toxicity in zebrafish embryos assessed as reduction in egg hatching measured for 72 hrs; design: species or system Danio rerio; conditions: in vivo, dose 10-100 µg/ml
[14] = Toxicity in zebrafish embryos assessed as survival at highest concentration measured for 3 days relative to control; design: species or system Danio rerio; conditions: in vivo, time 3 day, read-out: Activity
Summary of the method: (§2)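 Zebrafish embryos were synchronized 24 h after collection and kept at 28 °C with chorion intact, 20 per condition in duplicate. They were exposed to 100, 50, 25 or 10 μg mL⁻¹ from 100 mg mL⁻¹ DMSO stocks (final DMSO under 0.1%), with medium renewed daily for 3 days. Aspect, hatching and mortality were followed to 96 hpf against 30 control embryos in water with 0.1% DMSO.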

[15] = Toxicity in zebrafish embryo assessed as survival at 10 to 100 ug/ml measured 24 hrs post fertilization relative to control; design: species or system Danio rerio; conditions: in vivo, at 10 to 100 µg/mL, dose 10-100 µg/ml, read-out: Activity; summary of the method: as §2
[16] = Toxicity in zebrafish embryos assessed as egg hatching at 10 to 100 ug/ml measured for 72 hrs relative to control; format: tissue-based, Danio rerio; conditions: in vivo, at 10 to 100 µg/mL, dose 10-100 µg/ml
Plasmodium berghei [17] = test: Antiplasmodial activity against Plasmodium berghei NK173 infected in Swiss CD-1 mouse model of malaria assessed as reduction in parasitaemia at 25 mg/kg, po measured after 7 days by giemsa staining based microscopic analysis; format: functional, organism-based; conditions: time 7.0 day
Summary of the method: (§3)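 Peters' 4-day suppressive test: female Swiss CD1 mice (10 weeks, 25 ± 2 g), six per group, infected i.p. with P. berghei NK173-parasitized RBC at D1. Dosing 2–3 h post-infection, then daily for 3 days, in 7% Tween 80/3% EtOH in saline. Giemsa thin tail-blood smears (≥500 erythrocytes) at D4 (2 h post-dose) and D7. Inhibition is taken versus vehicle controls.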

Plasmodium berghei [18] = test: Antiplasmodial activity against Plasmodium berghei NK173 infected in Swiss CD-1 mouse model of malaria assessed as reduction in parasitaemia at 4 mg/kg, ip measured after 7 days by giemsa staining based microscopic analysis; format: functional, organism-based; conditions: time 7.0 day; summary of the method: as §3
Plasmodium berghei [19] = test: Antiplasmodial activity against Plasmodium berghei NK173 infected in Swiss CD-1 mouse model of malaria assessed as reduction in parasitaemia at 50 mg/kg, ip measured after 4 days by giemsa staining based microscopic analysis relative to control; format: functional; design: scale not given: the % may be the effect or the level left; conditions: time 4 day; summary of the method: as §3
Plasmodium berghei [20] = test: Antiplasmodial activity against Plasmodium berghei NK173 infected in Swiss CD-1 mouse model of malaria assessed as reduction in parasitaemia at 50 mg/kg, po measured after 4 days by giemsa staining based microscopic analysis relative to control; format: functional; design: scale not given: the % may be the effect or the level left; conditions: time 4 day; summary of the method: as §3
[21] = Toxicity in mouse at 150 mg/kg, ip administered 2 hrs once for 6 hrs and measured for 24 hrs; format: organism-based; conditions: in vivo
Summary of the method: (§4)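 Two mice per route (i.p. or p.o.) received 4 increasing doses over 6 h (every 2 h) in Tween 80/EtOH/saline (7/3/90), then were followed for 24 h for health or behavioural problems. Maximal dose is set as 50% of the cumulative dose giving toxicity.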

[22] = Toxicity in mouse at 200 mg/kg, po administered 2 hrs once for 6 hrs and measured for 24 hrs; format: organism-based; conditions: in vivo; summary of the method: as §4

SMILES	IC50 (Plasmodium falciparum [1]) [µM]	hemolysis at 1 h, 100 ug/ml [2] [%]	IC50 (Plasmodium falciparum [3]) [µM]	selectivity ratio [4]	IC50 at 48 h [5] [µM]	IC50 (Plasmodium falciparum [6]) [µM]	solubility thermodynamic at 72 h [7] [µM]	other results
C[C@@H]1CC[C@H]2[C@@H](C)C(=O)O[C@@H]3O[C@@]4(C)CC[C@@H]1[C@]32OO4 [ARTEMISININ]	0.013	< 1	17	–	–	–	–	–
O=C(OCCCOC(=O)c1cc(O)c(OCc2ccc3ccccc3c2)c(O)c1)c1cc(O)c(OCc2ccccc2)c(O)c1	0.9	< 1	0.9	5	6.9	0.4	–	–
O=C(OCCCOC(=O)c1cc(O)c(O)c(O)c1)c1ccc(O)c(O)c1	5.5	< 1	4.9	41	84	7.6	280 (≈ 102 µg/mL)	–
COCOc1cc(C(=O)OCCCOC(=O)c2cc(OCOC)c(OCc3ccccc3)c(OCOC)c2)cc(OCOC)c1OCc1ccccc1	4.5	< 1	–	–	–	–	3 (≈ 2.21 µg/mL)	–
O=C(OCCCOC(=O)c1cc(O)c(OCCOCc2ccccc2)c(O)c1)c1cc(O)c(OCCOCc2ccccc2)c(O)c1	3.2	< 1	–	5	15	–	–	–
C=C[C@H]1CN2CC[C@H]1C[C@H]2[C@H](O)c1ccnc2ccc(OC)cc12 [QUININE]	0.6	< 1	–	–	–	–	–	–
O=C(NCCCOC(=O)c1cc(O)c(O)c(O)c1)c1cc(O)c(O)c(O)c1	6.3	< 1	4.7	11	59	6.8	2100 (≈ 797 µg/mL)	Activity [8]: Toxic; Activity [9]: Non-Toxic; Activity [10]: Non-Toxic; Activity [11]: Non-Toxic; Activity [12]: Non-Toxic; Activity [13]: Dose-Dependent Effect; survival at 72 h [14]: > 90%; survival at 24 h [15]: > 95%
O=C(OCCCOC(=O)c1cc(O)c(O)c(O)c1)c1cc(O)cc(O)c1	4.6	< 1	3.8	> 21	–	3.6	1200 (≈ 437 µg/mL)	–
O=C(OCCOC(=O)c1cc(O)c(O)c(O)c1)c1cc(O)c(O)c(O)c1	3.7	< 1	3.7	19	69	6.7	430 (≈ 157 µg/mL)	Activity [9]: Non-Toxic; Activity [10]: Non-Toxic; Activity [16]: 100%; Activity [11]: Non-Toxic; Activity [12]: Non-Toxic; survival at 72 h [14]: > 90%; survival at 24 h [15]: > 95%
O=C(OCCCOC(=O)c1ccc(O)c(O)c1)c1ccc(O)c(O)c1	9	< 1	–	> 42	> 144	–	33 (≈ 11.5 µg/mL)	–
COCOc1cc(C(=O)OCCCOC(=O)c2cc(OCOC)c(OCc3ccc4ccccc4c3)c(OCOC)c2)cc(OCOC)c1OCc1ccccc1	21	< 1	–	–	–	–	–	–
O=C(OCCCOC(=O)c1cc(O)c(OCc2ccc3ccccc3c2)c(O)c1)c1cc(O)c(OCc2ccc3ccccc3c2)c(O)c1	4	< 1	1.1	2.4	9.7	1.8	–	–
O=C(Nc1cccc(OC(=O)c2cc(O)c(O)c(O)c2)c1)c1cc(O)c(O)c(O)c1	2.1	< 1	3.7	6	54	3.4	300 (≈ 124 µg/mL)	–
O=C(Nc1ccc(OC(=O)c2cc(O)c(O)c(O)c2)cc1)c1cc(O)c(O)c(O)c1	3.9	< 1	3.1	> 13	> 121	2.9	66 (≈ 27.3 µg/mL)	–
O=C(OCCCCOC(=O)c1cc(O)c(O)c(O)c1)c1cc(O)c(O)c(O)c1	3.7	< 1	5.7	> 35	> 127	5	150 (≈ 59.1 µg/mL)	Activity [9]: Non-Toxic; Activity [10]: Non-Toxic; Activity [16]: 100%; Activity [11]: Non-Toxic; Activity [12]: Non-Toxic; survival at 72 h [14]: > 90%; survival at 24 h [15]: > 95%
CCN(CC)CCCC(C)Nc1ccnc2cc(Cl)ccc12 (stereo not drawn) [CHLOROQUINE]	–	< 1	–	–	–	–	–	Activity (Plasmodium berghei [17]): inactive; Activity (Plasmodium berghei [18]): inactive
O=C(OCCCOC(=O)c1cc(O)c(OCCO)c(O)c1)c1cc(O)c(O)c(O)c1	20	< 1	4.3	> 14	> 118	7.6	–	–
O=C(OCCCOC(=O)c1cc(O)c(O)c(O)c1)c1cc(O)c(O)c(O)c1	5.8	< 1	3.2	> 23	> 132	4.1	2700 (≈ 1030 µg/mL)	Activity (Plasmodium berghei [19]): 26%; Activity [9]: Non-Toxic; Activity (Plasmodium berghei [20]): 5%; Activity [10]: Non-Toxic; Activity [16]: 100%; Activity [11]: Non-Toxic; Activity [12]: Non-Toxic; Activity [21]: Non-Toxic; Activity [22]: Non-Toxic; survival at 72 h [14]: > 90%; survival at 24 h [15]: > 95%
O=C(OCCCOC(=O)c1cc(O)c(O)c(O)c1)c1ccccc1	27	< 1	11	3	78	13	600 (≈ 199 µg/mL)	–
O=C(OCCCOC(=O)c1ccccc1)c1ccccc1	> 352	< 1	–	–	–	–	7 (≈ 1.99 µg/mL)	–
